Active and inactive are the calls of the source. The rule behind the calls is not given here.
Assays:
PC-3 [1] = assay: Cell cycle arrest in human PC3 cells assessed as accumulation at G2/M phase at 2 uM after 24 hrs by propidium iodide staining-based flow cytometric method (reference value: 33.13%); type: functional
RWPE-1 = assay: Cytotoxicity against human RWPE1 cells assessed as inhibition of cell viability after 48 hrs by MTT assay; type: cell-based; conditions: RWPE-1, 48 h
Outline: (§1)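 Cells were seeded at 2.5‒5 x 10^3 per well in DMEM or RPMI with 10% FBS and grown 24 h at 37 °C under CO2. Compounds diluted in medium were added alongside vehicle control for 48 h. MTT (0.5 mg/mL) was added for 4 h, formazan dissolved in DMSO and absorbance read at 570 nm. IC50 is the concentration giving 50% loss of viability; mean ± SD of three experiments, each in triplicate.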

PC-3 [2] = assay: Induction of apoptosis in human PC3 cells assessed as apoptotic body formation at 1 uM after 48 hrs by acridine orange/ethidium bromide staining-based fluorescence inverted microscopic method; type: functional, cell-based
Outline: (§2)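 PC-3 cells (25000/well) grown 24 h, then exposed 48 h to 0.5, 1 or 2 µM with DMSO control. After PBS wash, stained with acridine orange and ethidium bromide (10 µg/mL each) and imaged at once by fluorescence inverted microscopy (ex 488 nm, em 530 nm, 200x).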

PC-3 [3] = assay: Cell cycle arrest in human PC3 cells assessed as accumulation at G0/G1 phase at 1 uM after 24 hrs by propidium iodide staining-based flow cytometric method (reference value: 58.41%); type: functional
HeLa = assay: Cytotoxicity against human HeLa cells assessed as inhibition of cell viability after 48 hrs by MTT assay; type: functional, cell-based; outline: as §1
PC-3 [4] = assay: Induction of apoptosis in human PC3 cells assessed as late apoptotic cells at 2 uM after 24 hrs by FITC-annexin V/propidium iodide staining-based flow cytometric method (reference value: 5.75%); type: functional
PC-3 [5] = assay: Induction of apoptosis in human PC3 cells assessed as blebbing of cell membrane at 0.5 uM after 48 hrs by acridine orange/ethidium bromide staining-based fluorescence inverted microscopic method; type: functional; outline: as §2
Sus scrofa [6] = organism: Sus scrofa; assay: Inhibition of tubulin polymerization in porcine brain at 10 uM after 60 mins by fluorescence assay relative to control
Outline: (§3)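 Cell-free kit assay using porcine brain tubulin (2 mg/mL) in 80 mM PIPES pH 6.9 with 2.0 mM MgCl2, 0.5 mM EGTA, 1.0 mM GTP and glycerol; compound at 10 µM final, nocodazole as positive control. Polymerization tracked over time as fluorescence of a reporter incorporated into microtubules (ex 360 nm, em 440 nm), with inhibition relative to control.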

PC-3 [7] = assay: Induction of apoptosis in human PC3 cells assessed as appearance of horse-shoe shaped nuclei at 2 uM after 48 hrs by acridine orange/ethidium bromide staining-based fluorescence inverted microscopic method; type: functional, cell-based; outline: as §2
PC-3 [8] = assay: Induction of apoptosis in human PC3 cells assessed as early apoptotic cells at 4 uM after 24 hrs by FITC-annexin V/propidium iodide staining-based flow cytometric method (reference value: 7.62%); type: functional
PC-3 [9] = assay: Induction of apoptosis in human PC3 cells assessed as nuclei condensation at 1 to 2 uM after 48 hrs by DAPI staining-based fluorescence microscopic method; type: functional, cell-based
Outline: (§4)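 PC-3 cells (25000/well) adhered overnight, then treated 48 h at 1 or 2 µM. After PBS wash, fixed 20 min in 4% neutral buffered formalin, permeabilized 5 min with 0.2% Triton X, and stained 10 min at room temperature with DAPI (1 µg/mL). Nuclei viewed by fluorescence microscopy (ex 350 nm, em 460 nm, 200x).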

PC-3 [10] = assay: Induction of mitochondrial membrane depolarization in human PC3 cells at 4 uM after 24 hrs by JC1 staining-based flow cytometric method (reference value: 11.9%); type: functional
PC-3 [11] = assay: Induction of apoptosis in human PC3 cells assessed as late apoptotic cells at 4 uM after 24 hrs by FITC-annexin V/propidium iodide staining-based flow cytometric method (reference value: 5.75%); type: functional
4T1 = assay: Cytotoxicity against mouse 4T1 cells assessed as inhibition of cell viability after 48 hrs by MTT assay; type: functional, cell-based; conditions: 4T1, 48 h; outline: as §1
PC-3 [12] = assay: Induction of apoptosis in human PC3 cells assessed as chromatin condensation at 0.5 uM after 48 hrs by acridine orange/ethidium bromide staining-based fluorescence inverted microscopic method; type: functional, cell-based; outline: as §2
PC-3 [13] = assay: Cell cycle arrest in human PC3 cells assessed as accumulation at subG1 phase at 1 uM after 24 hrs by propidium iodide staining-based flow cytometric method (reference value: 0.38%); type: functional
HGC-27 = assay: Cytotoxicity against human HGC27 cells assessed as inhibition of cell viability after 48 hrs by MTT assay; type: functional, cell-based; conditions: HGC-27, 48 h; outline: as §1
DU-145 [14] = assay: Potency index, ratio of curcumin IC50 to test compound IC50 for human DU145 cells; type: functional
NCI-H460 [15] = assay: Cytotoxicity against human NCI-H460 cells assessed as inhibition of cell viability after 48 hrs by MTT assay; type: functional, cell-based; conditions: NCI-H460, 48 h; outline: as §1
PC-3 [16] = assay: Cell cycle arrest in human PC3 cells assessed as accumulation at G0/G1 phase after 24 hrs by propidium iodide staining-based flow cytometric method; type: functional
PC-3 [17] = assay: Induction of apoptosis in human PC3 cells assessed as necrotic cells at 4 uM after 24 hrs by FITC-annexin V/propidium iodide staining-based flow cytometric method (reference value: 0.32%); type: functional
PC-3 [18] = assay: Cell cycle arrest in human PC3 cells assessed as accumulation at S phase at 1 uM after 24 hrs by propidium iodide staining-based flow cytometric method (reference value: 8.08%); type: functional
Sus scrofa [19] = organism: Sus scrofa; assay: (§5) Inhibition of tubulin polymerization in porcine brain at 10 uM after 60 mins by fluorescence assay; outline: as §3
[20] = as §5; parameters: species or system Sus scrofa; outline: as §3
PC-3 [21] = assay: Induction of apoptosis in human PC3 cells assessed as necrotic cells at 2 uM after 24 hrs by FITC-annexin V/propidium iodide staining-based flow cytometric method (reference value: 0.32%); type: functional
PC-3 [22] = assay: Cytotoxicity against human PC3 cells assessed as inhibition of cell viability after 48 hrs by MTT assay; type: functional, cell-based; conditions: PC-3, 48 h; outline: as §1
PC-3 [23] = assay: Induction of apoptosis in human PC3 cells assessed as destructive fragmentation of nuclei at 2 uM after 48 hrs by acridine orange/ethidium bromide staining-based fluorescence inverted microscopic method; type: functional, cell-based; outline: as §2
DU-145 [24] = assay: Cytotoxicity against human DU145 cells assessed as inhibition of cell viability after 48 hrs by MTT assay; type: functional, cell-based; conditions: DU-145, 48 h; outline: as §1
PC-3 [25] = assay: Induction of apoptosis in human PC3 cells after 24 hrs by FITC-annexin V/propidium iodide staining-based flow cytometric method; type: functional, cell-based
PC-3 [26] = assay: Induction of apoptosis in human PC3 cells assessed as nuclei fragmentation at 1 to 2 uM after 48 hrs by DAPI staining-based fluorescence microscopic method; type: functional, cell-based; outline: as §4
PC-3 [27] = assay: Induction of mitochondrial membrane depolarization in human PC3 cells after 24 hrs by JC1 staining-based flow cytometric method; type: functional, cell-based
PC-3 [28] = assay: Cell cycle arrest in human PC3 cells assessed as accumulation at subG1 phase at 2 uM after 24 hrs by propidium iodide staining-based flow cytometric method (reference value: 0.38%); type: functional
NCI-H460 [29] = assay: Potency index, ratio of curcumin IC50 to test compound IC50 for human NCI-H460 cells; type: functional

In the case of `COc1cc(OC)c(/C=C/C(=O)/C=C/c2nc3ccccn3c2-c2ccc(F)c(F)c2)c(OC)c1`, the Activity (PC-3 [1]) is reported as 55.84%, the IC50 (RWPE-1) is reported as 4.23 µM and the Activity (PC-3 [2]) is reported as “Active”. It also gave an Activity (PC-3 [3]) of 44.87%, an IC50 (HeLa) of 2.53 µM and an Activity (PC-3 [4]) of 27.94%. For the same molecule, the Activity (PC-3 [5]) was “Active”, the inhibition (Sus scrofa [6]) was 51.8% and the Activity (PC-3 [7]) was “Active”. For the same molecule, the Activity (PC-3 [8]) was 7.3%, the Activity (PC-3 [9]) was “Active” and the Activity (PC-3 [10]) was 52.3%. The Activity (PC-3 [11]) was 48.34%, the IC50 (4T1) was 1.71 µM and the Activity (PC-3 [12]) was “Active”. The Activity (PC-3 [13]) was 0.57%, the IC50 (HGC-27) was 2.21 µM and the “Ratio IC50” value (DU-145 [14]) was 11.1. The IC50 (NCI-H460 [15]) was 2.63 µM, the Activity (PC-3 [16]) was “Dose-dependent effect” and the Activity (PC-3 [17]) was 3.12%. The Activity (PC-3 [18]) was 9.97%, the inhibition (Sus scrofa [19]) was “Dose-dependent effect” and the IC50 [20] was 8.44 µM. The Activity (PC-3 [21]) was 1.32%, the IC50 (PC-3 [22]) was 2.11 µM and the Activity (PC-3 [23]) was “Active”. For the same molecule, the IC50 (DU-145 [24]) was 2.97 µM, the Activity (PC-3 [25]) was “Dose-dependent effect” and the Activity (PC-3 [26]) was “Active”. For the same molecule, the Activity (PC-3 [27]) was “Dose-dependent effect”, the Activity (PC-3 [28]) was 0.74% and the “Ratio IC50” value (NCI-H460 [29]) was 6.5.

From ChEMBL document CHEMBL4251576, “Synthesis and biological evaluation of curcumin inspired imidazo[1,2-a]pyridine analogues as tubulin polymerization inhibitors” (Eur J Med Chem, 2018)
